Measured values from paper PMC9715912 (Cell Reports, 2022).

Tests used:
Assay type in all cases: in vivo, Mus musculus
[1] = tested on: hypothalamus and hindbrain; conditions: 2-DG 250 mg/kg i.p. after 5 h food deprivation; Fig 3B
In short: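 Mice food-deprived 5 h, then given 2-DG (250 mg/kg i.p.). […] Brains were dissected, dehydrated through a tetrahydrofuran series, cleared in dibenzylether and imaged by whole-brain light-sheet microscopy. Signal was autofluorescence-unmixed, and the volume of signal dispersion was quantified. Blood glucose was tracked; mean ± SEM.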

[2] = tested on: arcuate nucleus of control and Tanycyte^ΔVegfa mice; conditions: 2-DG 250 mg/kg with Ex-4_Cy3 120 nmol/kg; data not shown
[3] = tested on: hypothalamus (ME/ARC) and other CVOs; conditions: 120 nmol/kg i.p., 15 min before sacrifice; 2D planes from LSFM; Fig 2A
[4] = Glycemic change; conditions: single i.p. insulin injection, mean ± SEM
[5] = tested on: control and Tanycyte^ΔVegfa mice; test: Metabolic efficiency; conditions: chow, daily i.p. insulin 20 nmol/kg, Fig 5F,G

Compound: O=CC[C@@H](O)[C@H](O)[C@H](O)CO [2-DG, 2-deoxyglucose]
- blood glucose (counter-regulatory response) [1]: increased

Compound: Ex-4_Cy3: fluorescent Exendin-4 labeled with Cy3, Novo Nordisk
- total fluorescence intensity, control vs Tanycyte ΔVegfa [2]: comparable between groups

Compound: Ex-4_VT^750: fluorescent labeled Exendin4 (VT750), Novo Nordisk
- brain regions with Ex-4_VT750 signal after systemic administration [3]: detected in the ME/ARC, OLVT, AP, SFO, and choroid plexus

Compound: insulin: Insulin (Novorupid, Flex pen, 8-9670-79-202-2), Novo Nordisk
- glycemic change (vehicle/insulin), Tanycyte ΔVegfa ([4]; Tanycyte^ΔVegfa mice): 52% ± 2.08%
- glycemic change (vehicle/insulin), controls ([4]; control mice): 62% ± 5.7%
- change in fat oxidation in response to insulin, Tanycyte ΔVegfa mice [5]: comparable with vehicle
